ALR inh: human ALR oxidase inhibition via reduced H2O2; P55789; purified ALR, DTT oxidation, H2O2 HRP-luminol luminescence; inhibition, % (test concentration not listed); hit rate 3.8% among 290,000; AID 485317;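 active = mean replicate inhibition above about 79%, with every replicate also reaching it, limit read from the data; inconclusive = only one of the two criteria met; inactive = mean below limit and not every replicate reaching it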
Target sequence (P55789 whole entry, looked up): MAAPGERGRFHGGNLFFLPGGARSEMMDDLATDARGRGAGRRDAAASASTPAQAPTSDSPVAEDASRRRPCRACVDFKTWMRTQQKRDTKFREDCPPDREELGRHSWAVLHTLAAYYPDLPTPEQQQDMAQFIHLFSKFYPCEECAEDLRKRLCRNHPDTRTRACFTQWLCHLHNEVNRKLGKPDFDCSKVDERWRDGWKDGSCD
T cell modulator: modulates CD8 T cell binding to vesicles; 2C CD8+ T cell-vesicle binding, flow cytometry; hits give low values; response (vesicle binding), % at 7 µM; hit rate 0.068% among 330,000;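 active = response, share of CD8 T cells binding vesicles, and their 90th percentile fluorescence all below set limits, cut at about 80% in these data, passing the limit was not always enough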;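 also: values below 100% mean blocked vesicle binding to the CD8+ T cells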
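Test system: purified 2C TCR transgenic mouse naive CD8+ T cells. Probe or stimulus: QL9-peptide-loaded Drosophila micro-vesicles bearing Ld, ICAM-1 and B7-1. Incubation: binding step 1.5 h, 37 °C, antibody labelling 20 min, ice. Measured by: flow cytometry of vesicle-bound cells.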
Glyco luc inh: blocks N-linked glycosylation in D54 reporter cells; D54 ERlucT glycosylation luciferase reporter, 24 h; percent of 100 nM tunicamycin response; reporter increase, % at 12.5 µM; hit rate 0.23% among 360,000;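 active = mean luciferase reporter signal, scaled so untreated is 0 and the glycosylation-blocking control 100, at or above a set limit in every replicate; inconclusive = mean reaches the limit but not every replicate does; inactive = mean below the limit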;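 also: luciferase carries N-glycosylation sites so blocking glycosylation raises the light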
Hits are given with their value. Many of the other results were omitted from the sample, so hits are more common in it than they were.

For S=C(NCCN1CCOCC1)NC1CCCCC1 the results were ALR inh inactive, T cell modulator inactive and Glyco luc inh inactive.
O=C(CSc1ccccc1F)NC(=O)c1ccc(Cl)cc1 was read as ALR inh inactive, T cell modulator inactive and Glyco luc inh inactive.
Screening S=C1SCCN1Cc1ccccc1 returned Glyco luc inh inactive.
`COc1cccc(/C=N/NC(=O)NC2CCCCC2)c1O` gave ALR inh 90, T cell modulator inactive and Glyco luc inh inactive.
For O=C(N/N=C/c1cccnc1)c1ccccc1OCc1ccc(Cl)cc1 the results were ALR inh inactive and T cell modulator inactive.
COc1cc(Nc2c3ccccc3nc3ccccc23)cc(OC)c1OC was read as ALR inh 93.8, T cell modulator inactive and Glyco luc inh inactive.
Screening CC1CC2=C(C(=O)O1)C(c1ccccc1)Nc1ccccc1N2 (configuration not stated) returned ALR inh 98, T cell modulator inactive and Glyco luc inh inactive.
Cc1cccc(-n2c(O)c(C=Nc3ccccc3O)c3ccccc3c2=O)n1 was read as ALR inh 98, T cell modulator inactive and Glyco luc inh inactive.
Screening NS(=O)(=O)c1ccc(Sc2ccc3ccccc3c2)nc1 returned ALR inh 99.0, T cell modulator inactive and Glyco luc inh inactive.
O=S(=O)(c1ccccc1)N1CCN(S(=O)(=O)c2ccccc2)C1 was read as ALR inh inactive, T cell modulator inactive and Glyco luc inh inactive.
`Cc1cccc(NC(=O)CNC(=O)CSc2nnc(C(F)(F)F)n2C)c1C` gave ALR inh inactive, T cell modulator inactive and Glyco luc inh inactive.
Cc1ccc2cn[nH]c2c1N was read as ALR inh 85, T cell modulator inactive and Glyco luc inh inactive.
For Fc1ccc(-c2n[nH]c(=S)n2Cc2ccccc2)cc1 the results were ALR inh inactive, T cell modulator inactive and Glyco luc inh inactive.
Screening Cc1ccc(NC(=O)/C(=C\c2cccs2)NC(=O)c2ccccc2)cc1 returned ALR inh inactive, T cell modulator inactive and Glyco luc inh inactive.
For COc1ccc2nc3cccc(OC)c3nc2c1 the results were T cell modulator inactive and Glyco luc inh inactive.
Screening Cc1sc(NC(=O)CN(C(=O)c2ccccc2F)C2CCCC2)c(C(N)=O)c1C returned ALR inh inactive, T cell modulator inactive and Glyco luc inh inactive.
For Cc1cc(C)nc(Nc2ccc(C(=O)O)cc2)n1 the results were ALR inh inactive, T cell modulator inactive and Glyco luc inh inactive.
`Cc1ccc(S(=O)(=O)NNC(=O)CCC(=O)Nc2ccc(C)c(C)c2)cc1` gave ALR inh inactive, T cell modulator inactive and Glyco luc inh inactive.
For CCN(CC)CCCNC(=O)c1ccc2c3n(nc2c1)-c1ccc(Cl)cc1CO3 the results were ALR inh 99.2 and Glyco luc inh inactive.
For O=C(c1cccc2ccccc12)n1nnc2ccccc21 the results were ALR inh 94 and T cell modulator inactive.
`CC1(C)Cc2nc3scc(NC(=O)c4ccccc4)c3cc2CO1` gave ALR inh inactive, T cell modulator inactive and Glyco luc inh inactive.
`c1cnn(-c2cncc(-n3cccn3)n2)c1` gave T cell modulator inactive and Glyco luc inh inactive.
COc1ccc(CNC(=S)Nc2ccc3nc(N4CCN(C)CC4)cc(C)c3c2)cc1 was read as ALR inh inactive, T cell modulator inactive and Glyco luc inh inactive.
For O=C(CSc1nnc(CNC(=O)c2ccccc2F)o1)Nc1ccc2c(c1)OCCO2 the results were T cell modulator inactive and Glyco luc inh inactive.
Screening CC(=O)N1CCN(Cc2nc3cc(NC(=O)COc4cccc(C)c4)ccc3n2C)CC1 returned ALR inh inactive, T cell modulator inactive and Glyco luc inh inactive.
Screening O=C(Nc1ccccc1SC(=O)c1ccccc1)c1ccccc1 returned Glyco luc inh inactive.
Screening Cc1nc(Nc2ccccc2)sc1C returned ALR inh 99, T cell modulator inactive and Glyco luc inh inactive.
For CC(OC(=O)COc1ccccc1[N+](=O)[O-])C(=O)Nc1ccc(N2CCOCC2)cc1 (configuration not stated) the results were ALR inh 76, T cell modulator inactive and Glyco luc inh inactive.
CCCCN(C)CC(O)Cn1cc(/C=C/C(=O)c2ccc(C)cc2)c2ccccc21 (configuration not stated) was read as ALR inh inactive, T cell modulator inactive and Glyco luc inh inactive.
O=C(CSc1nc2ccccc2[nH]1)Nc1ccc2c(c1)OCCO2 was read as ALR inh 99, T cell modulator inactive and Glyco luc inh inactive.
COc1cc(CNc2ccc(N3CCCC3)cc2)ccc1OCc1ccccc1 was read as T cell modulator inactive and Glyco luc inh inactive.
Screening CCCN(CC(=O)Nc1ccccc1C)C(=O)CC(NC(=O)c1ccccc1)c1ccccc1 (configuration not stated) returned ALR inh inactive, T cell modulator inactive and Glyco luc inh inactive.
For CC1CC2=C(C(=O)O1)C(C)Nc1ccccc1N2 (configuration not stated) the results were T cell modulator inactive and Glyco luc inh inactive.
`COc1cccc(-c2nc(CS(=O)CC(=O)NCc3ccc4c(c3)OCO4)c(C)o2)c1` (configuration not stated) gave ALR inh 99.0, T cell modulator inactive and Glyco luc inh inactive.
Screening CC1(C)CC(=O)C2=C(C1)Nc1ccccc1NC2c1nc2ccccc2[nH]1 (configuration not stated) returned ALR inh 98, T cell modulator inactive and Glyco luc inh inactive.
Cc1ccc(C(=O)CC(C(=O)O)c2cn(CCC#N)c3ccccc23)cc1 (configuration not stated) was read as ALR inh 96, T cell modulator inactive and Glyco luc inh inactive.
Screening Nc1ccccc1Nc1ccccc1 returned ALR inh inconclusive, T cell modulator inactive and Glyco luc inh inactive.
Screening CCN(C(=O)CN1CCCCC1)c1c(N)n(Cc2ccccc2)c(=O)[nH]c1=O returned ALR inh inactive, T cell modulator inactive and Glyco luc inh inactive.
Screening CSc1ncnc2c1ncn2CCCNCC(c1ccccc1)c1ccccc1 returned Glyco luc inh inactive.
Cc1ccc(NC2CCCN(C(=O)CCc3ccncc3)C2)cc1C (configuration not stated) was read as ALR inh 98, T cell modulator inactive and Glyco luc inh inactive.
For OC(COc1ccccc1Cl)CN1CCN(CC(O)COc2ccccc2Cl)CC1 (configuration not stated) the results were ALR inh inactive, T cell modulator inactive and Glyco luc inh inactive.
For Fc1ccc(-n2c(-c3cc(C4CC4)[nH]n3)n[nH]c2=S)cc1Cl the results were ALR inh inconclusive, T cell modulator inactive and Glyco luc inh inactive.
For CCn1cnc2sc(C(=O)N3CCN(c4ccc(OC)cc4)CC3)c(C)c2c1=O the results were ALR inh 81, T cell modulator inactive and Glyco luc inh inactive.
For COC(Cc1n[nH]c(=S)n1-c1ccccc1)OC the results were ALR inh 93, T cell modulator inactive and Glyco luc inh inactive.

Screening data (PubChem)
